Data taken from ChEMBL document CHEMBL2331097, “Synthesis of 5,7-disubstituted-4-methyl-7H-pyrrolo[2,3-d]pyrimidin-2-amines as microtubule inhibitors” (Bioorg Med Chem, 2013).
The source made the active and inactive calls. The calls are words filed in the database; no cut-off is given here.

Key:
OVCAR-4 = assay: Growth inhibition of human OVCAR4 cells after 48 hrs by SRB assay; format: functional; conditions: OVCAR-4, 48 h
MDA-MB-468 = assay: Growth inhibition of human MDA-MB-468 cells after 48 hrs by SRB assay; format: functional; conditions: MDA-MB-468, 48 h
SNB-75 = assay: Growth inhibition of human SNB75 cells after 48 hrs by SRB assay; format: functional; conditions: SNB-75, 48 h
HOP-62 = assay: Growth inhibition of human HOP62 cells after 48 hrs by SRB assay; format: functional; conditions: HOP-62, 48 h
NCI/ADR-RES = assay: Growth inhibition of human NCI/ADR-RES cells after 48 hrs by SRB assay; format: functional
IGROV-1 = assay: Growth inhibition of human IGROV1 cells after 48 hrs by SRB assay; format: functional; conditions: IGROV-1, 48 h
UACC-62 = assay: Growth inhibition of human UACC62 cells after 48 hrs by SRB assay; format: functional; conditions: UACC-62, 48 h
UACC-257 = assay: Growth inhibition of human UACC257 cells after 48 hrs by SRB assay; format: functional; conditions: UACC-257, 48 h
[1] = Ratio of compound IC50 to paclitaxel IC50 for mouse JC cells after 48 hrs by SRB assay; format: functional
HCT-15 = assay: Growth inhibition of human HCT15 cells after 48 hrs by SRB assay; format: functional; conditions: HCT-15, 48 h
SF-539 = assay: Growth inhibition of human SF539 cells after 48 hrs by SRB assay; format: functional; conditions: SF-539, 48 h
K562 = assay: Growth inhibition of human K562 cells after 48 hrs by SRB assay; format: functional; conditions: K562, 48 h
A549 = assay: Growth inhibition of human A549/ATCC cells after 48 hrs by SRB assay; format: functional; conditions: A549, 48 h
RXF 393 = assay: Growth inhibition of human RXF393 cells after 48 hrs by SRB assay; format: functional; conditions: RXF 393, 48 h
MCF7 = assay: Growth inhibition of human MCF7 cells after 48 hrs by SRB assay; format: functional; conditions: MCF7, 48 h
TK-10 = assay: Growth inhibition of human TK10 cells after 48 hrs by SRB assay; format: functional; conditions: TK-10, 48 h
OVCAR-5 = assay: Growth inhibition of human OVCAR5 cells after 48 hrs by SRB assay; format: functional; conditions: OVCAR-5, 48 h
[2] = Growth inhibition of human Hs 578T cells after 48 hrs by SRB assay; format: functional
[3] = Growth inhibition of human HCC2998 cells after 48 hrs by SRB assay; format: functional; conditions: HCC 2998, 48 h
SK-MEL-2 = assay: Growth inhibition of human SK-MEL-2 cells after 48 hrs by SRB assay; format: functional; conditions: SK-MEL-2, 48 h
SK-OV-3 = assay: Growth inhibition of human SKOV3 cells after 48 hrs by SRB assay; format: functional; conditions: SK-OV-3, 48 h
BT-549 = assay: Growth inhibition of human BT549 cells after 48 hrs by SRB assay; format: functional; conditions: BT-549, 48 h
U-251 = assay: Growth inhibition of human U251 cells after 48 hrs by SRB assay; format: functional; conditions: U-251, 48 h
KM12 = assay: Growth inhibition of human KM12 cells after 48 hrs by SRB assay; format: functional; conditions: KM12, 48 h
SR = assay: Growth inhibition of human SR cells after 48 hrs by SRB assay; format: functional
MDA-MB-435 = assay: Growth inhibition of human MDA-MB-435 cells after 48 hrs by SRB assay; format: functional; conditions: MDA-MB-435, 48 h
ACHN = assay: Growth inhibition of human ACHN cells after 48 hrs by SRB assay; format: functional
SK-MEL-5 = assay: Growth inhibition of human SK-MEL-5 cells after 48 hrs by SRB assay; format: functional; conditions: SK-MEL-5, 48 h
[4] = Growth inhibition of human EKVX cells after 48 hrs by SRB assay; format: functional
HT-29 = assay: Growth inhibition of human HT-29 cells after 48 hrs by SRB assay; format: functional; conditions: HT-29, 48 h
SNB-19 = assay: Growth inhibition of human SNB19 cells after 48 hrs by SRB assay; format: functional; conditions: SNB-19, 48 h
NCI-H322M = assay: Growth inhibition of human NCI-H322M cells after 48 hrs by SRB assay; format: functional
OVCAR-8 = assay: Growth inhibition of human OVCAR8 cells after 48 hrs by SRB assay; format: functional; conditions: OVCAR-8, 48 h
OVCAR-3 = assay: Growth inhibition of human OVCAR3 cells after 48 hrs by SRB assay; format: functional; conditions: OVCAR-3, 48 h
MDA-MB-231 = assay: Growth inhibition of human MDA-MB-231 cells after 48 hrs by SRB assay; format: functional; conditions: MDA-MB-231, 48 h
SF-295 = assay: Growth inhibition of human SF295 cells after 48 hrs by SRB assay; format: functional; conditions: SF-295, 48 h
UO-31 = assay: Growth inhibition of human UO31 cells after 48 hrs by SRB assay; format: functional; conditions: UO-31, 48 h
SK-MEL-28 = assay: Growth inhibition of human SK-MEL-28 cells after 48 hrs by SRB assay; format: functional; conditions: SK-MEL-28, 48 h
NCI-H522 = assay: Growth inhibition of human NCI-H522 cells after 48 hrs by SRB assay; format: functional; conditions: NCI-H522, 48 h
T47D = assay: Growth inhibition of human T47D cells after 48 hrs by SRB assay; format: functional
COLO 205 = assay: Growth inhibition of human COLO205 cells after 48 hrs by SRB assay; format: functional; conditions: COLO 205, 48 h
LOX IMVI = assay: Growth inhibition of human LOXIMVI cells after 48 hrs by SRB assay; format: functional
JC = assay: Modulatory activity at P-gp in mouse JC cells assessed as lowest drug concentration required to increase intracellular [3H]taxol accumulation pretreated for 30 mins prior to [3H]taxol addition measured after 60 mins by liquid scintillation counting analysis; format: cell-based
Procedure, shortened: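 JC cells were seeded at about 25% confluency and grown 3–4 days to near confluency. Medium was switched to serum-free, and compounds were preincubated for 30 min at 37 °C. About 0.1 µCi [³H]Taxol (75 Ci/mmol) per well followed, for 60 min at 37 °C. Cells were washed twice with ice-cold PBS and lysed in 1% SDS. Intracellular label was counted by liquid scintillation, and the lowest concentration giving maximal accumulation was recorded.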

[5] = Cytotoxicity against mouse JC cells assessed as inhibition of cell survival after 48 hrs by SRB assay; format: functional, cell-based
Procedure, shortened: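 JC (CRL-2116) cells kept in RPMI-1640 with L-glutamine, 10% FBS and 50 μg/ml gentamicin at 37 °C, 5% CO₂. Cells were seeded at about 20% confluency and left 24 h to attach, then exposed to a range of concentrations for 48 h. Cells were PBS-washed, fixed in 10% trichloroacetic acid and stained with 0.4% SRB in 1% acetic acid. Dye was dissolved in 10 mM Tris and absorbance read at 570 nm.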

Malme-3M = assay: Growth inhibition of human MALME-3M cells after 48 hrs by SRB assay; format: functional
RPMI-8226 = assay: Growth inhibition of human RPMI8226 cells after 48 hrs by SRB assay; format: functional; conditions: RPMI-8226, 48 h
786-0 = assay: Growth inhibition of human 786-0 cells after 48 hrs by SRB assay; format: functional; conditions: 786-0, 48 h
HOP-92 = assay: Growth inhibition of human HOP92 cells after 48 hrs by SRB assay; format: functional; conditions: HOP-92, 48 h
SN12C = assay: Growth inhibition of human SN12C cells after 48 hrs by SRB assay; format: functional
NCI-H226 = assay: Growth inhibition of human NCI-H226 cells after 48 hrs by SRB assay; format: functional; conditions: NCI-H226, 48 h
NCI-H23 = assay: Growth inhibition of human NCI-H23 cells after 48 hrs by SRB assay; format: functional; conditions: NCI-H23, 48 h
HL-60 = assay: Growth inhibition of human HL60 cells after 48 hrs by SRB assay; format: functional; conditions: HL-60, 48 h
A498 = assay: Growth inhibition of human A498 cells after 48 hrs by SRB assay; format: functional; conditions: A498, 48 h
DU-145 = assay: Growth inhibition of human DU145 cells after 48 hrs by SRB assay; format: functional; conditions: DU-145, 48 h
CAKI-1 = assay: Growth inhibition of human CAKI-1 cells after 48 hrs by SRB assay; format: functional; conditions: CAKI-1, 48 h
SW-620 = assay: Growth inhibition of human SW620 cells after 48 hrs by SRB assay; format: functional; conditions: SW-620, 48 h
PC-3 = assay: Growth inhibition of human PC3 cells after 48 hrs by SRB assay; format: functional; conditions: PC-3, 48 h
HCT-116 = assay: Growth inhibition of human HCT116 cells after 48 hrs by SRB assay; format: functional; conditions: HCT-116, 48 h
NCI-H460 = assay: Growth inhibition of human NCI-H460 cells after 48 hrs by SRB assay; format: functional; conditions: NCI-H460, 48 h
CCRF-CEM = assay: Growth inhibition of human CCRF-CEM cells after 48 hrs by SRB assay; format: functional
M14 = assay: Growth inhibition of human M14 cells after 48 hrs by SRB assay; format: functional; conditions: M14, 48 h
SF-268 = assay: Growth inhibition of human SF268 cells after 48 hrs by SRB assay; format: functional; conditions: SF-268, 48 h

In the case of `COc1ccc(Cn2cc(CCc3cc(OC)c(OC)c(OC)c3)c3c(C)nc(N)nc32)cc1`, the GI50 (OVCAR-4) is reported as 338 nM, the GI50 (MDA-MB-468) is reported as 52.4 nM and the GI50 (SNB-75) is reported as 172 nM. It also gave a GI50 (HOP-62) of 362 nM, a GI50 (NCI/ADR-RES) of 202 nM and a GI50 (IGROV-1) of 154 nM. The GI50 (UACC-62) was 61.5 nM, the GI50 (UACC-257) was > 1000 nM and the “Ratio IC50” value [1] was 4. It also gave a GI50 (HCT-15) of 242 nM, a GI50 (SF-539) of 96.4 nM and a GI50 (K562) of 116 nM. It also gave a GI50 (A549) of 329 nM, a GI50 (RXF 393) of 44.1 nM and a GI50 (MCF7) of 46.4 nM. The GI50 (TK-10) was 686 nM, the GI50 (OVCAR-5) was 596 nM and the GI50 [2] was 139 nM. It also gave a GI50 [3] of 191 nM, a GI50 (SK-MEL-2) of 446 nM and a GI50 (SK-OV-3) of 251 nM. The GI50 (BT-549) was 440 nM, the GI50 (U-251) was 311 nM and the GI50 (KM12) was 264 nM. For the same compound, the GI50 (SR) was 120 nM, the GI50 (MDA-MB-435) was 32.1 nM and the GI50 (ACHN) was 216 nM. For the same compound, the GI50 (SK-MEL-5) was 110 nM, the GI50 [4] was 348 nM and the GI50 (HT-29) was 247 nM. The GI50 (SNB-19) was 234 nM, the GI50 (NCI-H322M) was 712 nM and the GI50 (OVCAR-8) was 334 nM. For the same compound, the GI50 (OVCAR-3) was 164 nM, the GI50 (MDA-MB-231) was 361 nM and the GI50 (SF-295) was 83.9 nM. It also gave a GI50 (UO-31) of 397 nM, a GI50 (SK-MEL-28) of 417 nM and a GI50 (NCI-H522) of 31.6 nM. For the same compound, the GI50 (T47D) was 443 nM, the GI50 (COLO 205) was 204 nM and the GI50 (LOX IMVI) was 364 nM. The LED (JC) was 0.2 µM, the IC50 [5] was 600 nM and the GI50 (Malme-3M) was 284 nM. For the same compound, the GI50 (RPMI-8226) was 713 nM, the GI50 (786-0) was 575 nM and the GI50 (HOP-92) was > 1000 nM. For the same compound, the GI50 (SN12C) was 499 nM, the GI50 (NCI-H226) was 927 nM and the GI50 (NCI-H23) was 428 nM. The GI50 (HL-60) was 220 nM, the GI50 (A498) was 115 nM and the GI50 (DU-145) was 337 nM. It also gave a GI50 (CAKI-1) of 206 nM, a GI50 (SW-620) of 208 nM and a GI50 (PC-3) of 301 nM. The GI50 (HCT-116) was 265 nM, the GI50 (NCI-H460) was 251 nM and the GI50 (CCRF-CEM) was > 1000 nM. It also gave a GI50 (M14) of 204 nM and a GI50 (SF-268) of 379 nM.

For `COc1ccc(Cn2cc(CCc3cc(OC)c(OC)c(OC)c3)c3c(C)nc(N)nc32)cc1OC`, the LED (JC) was 1.2 µM and the IC50 [5] was 1500 nM.

In the case of `COc1cccc(Cn2cc(CCc3cc(OC)c(OC)c(OC)c3)c3c(C)nc(N)nc32)c1`, the LED (JC) is reported as 0.5 µM and the IC50 [5] is reported as 1400 nM.

In the case of `COc1ccccc1Sc1cn(Cc2cc(OC)c(OC)c(OC)c2)c2nc(N)nc(C)c12`, the LED (JC) is reported as “inactive” and the IC50 [5] is reported as 3000 nM.
